# High-throughput results: PubChem BioAssay, several laboratories
# Many of the other results were omitted from the sample, so hits are more common in it than they were.
# HCT116 bCat-KO: beta-catenin-lacking colon tumor cell growth suppression; AID 818; 140,000 tested, 1.5% active; HCT116 beta-catenin knockout viability, CellTiter-Glo, 60 h; hits give low values; viability, % at 10 µM;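 active = viability at or under a set limit, the compound median less 4 SD, cut at about 6% in these data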;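 note: 0% = Hyamine 1622 control at 20 µM and 100% = untreated cell control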
# H69AR inhibit: growth inhibitors of human H69AR lung tumor cells; H69AR lung tumor viability, ATP luminescence, 72 h; hits give low values; viability, % at 10 µM; 85,000 tested, 6% active; AID 598;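 active = viability at or below 40%; inactive = viability above 40%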;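 note: multidrug resistant small cell line overexpressing MRP-1 efflux transporter; 100% = mean luminescence of untreated control wells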
# HUVEC prolif 384: blocks proliferation of human endothelial cells. HUVEC proliferation, CellTiter-Glo luminescence, 72 h; hits give low values. viability, % at 10 µM (by protocol). 86,000 tested, 1.1% active. AID 648;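 active = viability at or below 30%; inactive = viability above 30%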;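 note: 100% = median luminescence of DMSO-only cell control wells on each plate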
# Lung fibro prol: blocks proliferation of human lung fibroblasts | 85,000 tested, 1.1% active | LL 47 human lung fibroblast viability, ATP luminescence; hits give low values | viability, % at 10 µM;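 active = viability at or below 50% in the single dose screen; inactive = viability above 50%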;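 note: compound exposure lasted 72 h before the ATP readout; 100% = median luminescence of untreated cell-only wells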
#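 Test system: LL 47 human lung fibroblasts / Incubation: 72 h compound exposure at 37 °C after overnight plating / Technique: luminescent ATP detection, CellTiter-Glo / Compound dosing: 0.1% DMSO in all compound wells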
# Candida biofilm: kills Candida albicans biofilms; C. albicans biofilm + clotrimazole, Alamar Blue; inhibition, % at 6 µM; 85,000 tested, 0.14% active; AID 834;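 active = inhibition above 20%; inactive = inhibition below 20%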;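 note: preformed 24 hr biofilms exposed to compound for 48 hr; 0% = biofilm without compound and 100% = blank killed by clotrimazole plus chlorhexidine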
# PTEN del growth: growth suppressors of cells with PTEN tumor suppressor deletion | viability, % at 10 µM | HCT116 PTEN-null viability, CellTiter-Glo, 60 h; hits give low values | AID 827 | 140,000 tested, 1.2% active;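 active = viability at or below a set limit, 4 SD under the median of all tested compounds, cut at about 3.7% in these data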;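 note: PTEN knockout HCT116 line with beta catenin targeted HCT116 as companion control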
# Starred values were filed as active, the others as inactive; . = no result shown.
SMILES,HCT116 bCat-KO,H69AR inhibit,HUVEC prolif 384,Lung fibro prol,Candida biofilm,PTEN del growth
O=C(CSc1nnc(-c2ccncc2)n1-c1ccc(Cl)cc1)NCc1cccs1,92,87,101,104,2,89
Cc1cc(NS(=O)(=O)c2ccccc2)c(C)c(Cl)c1O,2.3*,80,82,82,6,2.2*
CCOC(=O)N1CCN(CC(=O)Nc2c(C(=O)OC)[nH]c3ccccc23)CC1,82,44,105,94,7,92
CC1=Nc2ccccc2/C1=C\c1nc(-c2ccc(C(F)(F)F)cc2)oc1O,93,84,76,94,-3,103
Cc1ccc(C(NC(=O)NC(C)c2ccccc2)C(Cl)(Cl)Cl)cc1F (stereo not given),6.1*,.,.,.,.,3.4*
COc1cc2nc(SCc3c(C)noc3C)n(CCC3=CCCCC3)c(=O)c2cc1OC,50,27*,71,86,10,48
COC(=O)c1c(C)n(-c2ccc(C)cc2)c2ccc(O)cc12,41,23*,27*,88,4,31
C/C(=N\NC(=O)c1ccc([N+](=O)[O-])c(C)c1)c1ccccc1Cl,74,.,.,.,.,70
Cc1ccc(C=Nc2ccccc2C(=O)Nc2ccccc2)cc1,96,.,.,.,.,94
COc1ccc(-c2nnc(SCC(=O)N3CCCC3)o2)cc1OC,.,99,96,100,4,.
Cc1ccnc2ccc(-c3nc4ccccc4o3)cc12,58,60,30*,73,5,64
COc1cc(CNc2ccc(C)c(C)c2)cc(OC)c1OC,17,19*,56,.,6,26
CC1CCN(c2nc3ccc(C(=O)N4CCN(Cc5ccc6c(c5)OCO6)CC4)cc3s2)CC1,32,72,80,96,8,43
Cc1ccc(NC(=O)CSc2n[nH]c(-c3ccncc3)n2)cc1C,98,81,88,110,12,114
CCCn1c(CC)nc([N+](=O)[O-])c1S(=O)(=O)c1ccccc1,1.4*,.,.,.,.,1.2*
CCc1ccc(NC(=S)NC(=O)CC(C)C)cc1,78,.,.,.,.,96
CCOc1ccc(NC(=O)c2cc3c(C)nc4ccccc4c3o2)cc1,36,30*,74,71,3,35
CC(C)(C)n1ncc2c(=O)n(CC(=O)NCc3ccc(F)cc3)cnc21,27,21*,58,84,5,32
CCc1ccc2oc(-c3cc(N)ccc3Cl)nc2c1,80,71,67,78,9,73
Cc1cc(Nc2nc3ccccc3nc2Cl)n(-c2ccccc2C)n1,58,17*,109,92,7,61
Cc1ccc(S(=O)(=O)C2C(=O)N(C)C3(C)CC2c2ccccc2O3)cc1C (stereo not given),89,.,.,.,.,102
CCCCn1[nH]c(-c2ccccc2)cc1=O,91,.,.,.,.,101
CCOC(=O)c1ccccc1OCc1cc(/C=N/n2cncn2)ccc1OC,82,34*,81,99,-6,74
COCCn1c(N)c(C(=O)NCC2CCCO2)c2nc3ccccc3nc21 (stereo not given),64,58,72,91,8,60
CC1=CC(C)(C)N(S(=O)(=O)c2ccc(F)cc2)c2ccc(C)cc21,15,22*,60,51,3,14
SMILES,HCT116 bCat-KO,H69AR inhibit,HUVEC prolif 384,Lung fibro prol,Candida biofilm,PTEN del growth
COc1ccccc1-c1nnc(SCC(=O)Nc2ccc(S(N)(=O)=O)cc2)n1C,111,86,92,103,4,109
CC1C(O)=C(c2nc3ccccc3[nH]2)C(=N)N1c1ccccc1 (stereo not given),31,22*,74,79,2,34
CSc1ccc(S(=O)(=O)NCc2ccc(Cl)cc2Cl)cc1,92,85,89,107,-1,104
O=C(Nc1cccnc1)c1ccc(COc2ccccc2Cl)o1,34,60,45,80,6,26
CN1CCN(S(=O)(=O)c2ccc(NC(=O)Nc3cccc(Cl)c3)cc2)CC1,22,35*,3.2*,83,7,24
CN(CC(=O)Nc1ccc(F)c(F)c1F)C(=O)/C=C/c1ccc(Cl)cc1,91,.,.,.,.,90
CCN=c1sc(C(=O)NCCc2ccccc2)cc(=O)n1CC,49,9.9*,59,87,4,56
CCCNc1nc(Nc2ccc(C)cc2)nc(N2CCCC2)n1,57,35*,30,66,-2,61
Cc1ccc(CNC(=O)COc2ccc(C(=O)c3ccc(F)cc3)cc2)cc1,31,.,.,.,.,29
Cc1ccc(N=N/C(=C\O)C(=O)c2ccncc2)cc1,89,98,78,91,2,95
Cc1ccc(NC(=O)CCCN2C(=O)/C(=C/C=C/c3ccccc3)SC2=S)cc1,7,.,.,.,.,2.4*
N#Cc1c(SCC(=O)Nc2nccs2)nc2c(c1-c1ccco1)CCCC2,90,23*,98,98,6,99
Cc1cc(C)c(C)c(OC(=O)c2sc(Cl)nc2C)c1,1.7*,.,.,.,.,2.3*
OC(COCc1cccs1)CN1CCN(c2cccc(C(F)(F)F)c2)CC1 (stereo not given),73,.,.,.,.,92
CCCCCn1c(=O)[nH]c2cc(C(=O)N3CCN(Cc4ccc5c(c4)OCO5)CC3)ccc2c1=O,16,9.3*,45,62,4,18
COc1ccc(C(CC(=O)c2ccc(O)cc2)S(=O)(=O)c2ccc(C)cc2)cc1 (stereo not given),6.0*,.,.,.,.,7
O=C(NCCc1ccccc1)c1cccs1,99,99,95,94,7,107
COc1ccc(-c2nnc3sc(-c4cccs4)nn23)cc1OC,90,55,84,101,-1,86
C#CCOC(=O)c1ccccc1C(=O)n1nnc2ccccc21,89,38*,89,97,3,90
O=C1CN(C(=O)c2cc3ccccc3oc2=O)C(c2ccc(F)cc2)c2cc(Br)ccc2N1 (stereo not given),91,.,.,.,.,83
CCOc1ccccc1-n1c(CN2CCN(C(=O)c3ccco3)CC2)nc2ccccc2c1=O,3.6*,63,52,15*,5,2.5*
CC1=CCC(/C=N\Nc2nnc3c(n2)[nH]c2ccccc23)CC1 (stereo not given),88,.,.,.,.,96
CSc1nc2nccc(/C=C\c3ccccc3)n2n1,4.5*,.,.,.,.,4
COc1ccc(NC(=O)CN2CCN(S(=O)(=O)c3ccc(Cl)cc3)CC2)cc1Cl,88,83,84,103,-3,91
CC(C)(C)n1nnnc1C(c1cc2cc3c(cc2[nH]c1=O)OCCO3)N1CCSCC1 (stereo not given),92,80,80,81,9,105
O=C(Nc1ccc2nc(-c3ccccn3)[nH]c2c1)C1CCCCC1,95,26*,78,99,-2,89
